Assay results taken from ChEMBL document CHEMBL4043131, “New prodrugs of two pyrimidine acyclic nucleoside phosphonates: Synthesis and antiviral activity” (Bioorg Med Chem, 2017).
Active and inactive are the calls of the source. The rule behind the calls is not given here.

How the values were obtained:
[1] = test system: Vesicular stomatitis virus; test: Antiviral activity against Vesicular stomatitis virus infected in HEL cells assessed as inhibition of virus-induced cytopathic effect; type: functional, cell-based
Human alphaherpesvirus 1 [2] = test: Antiviral activity against wild type Herpes simplex virus 1 KOS infected in HEL cells assessed as inhibition of virus-induced cytopathic effect; type: functional, cell-based; settings: Human alphaherpesvirus 1, KOS
[3] = test system: Mammalian orthoreovirus 1; test: Antiviral activity against Reovirus-1 infected in African green monkey Vero cells assessed as inhibition of virus-induced cytopathic effect; type: functional
In short: (§1)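 Confluent cell monolayers were infected with 100 CCID50 of virus (1 CCID50 = dose infecting 50% of cultures) and incubated with varying compound concentrations. Cytopathicity was scored once complete in untreated infected controls.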

Human alphaherpesvirus 3 [4] = test: Antiviral activity against wild type thymidine kinase expressing Varicella-Zoster virus Oka infected in HEL cells assessed as inhibition of virus-induced plaque formation; type: functional, cell-based; settings: Human alphaherpesvirus 3, Oka
In short: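 Confluent HEL cultures were inoculated with 20 PFU of VZV and incubated with varying compound concentrations. Plaques were counted once formation was complete in untreated infected controls.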

[5] = Antiviral activity against Respiratory syncytial virus A strain long infected in human HeLA cells assessed as inhibition of virus-induced cytopathic effect; type: functional, cell-based; in short: as §1
Human alphaherpesvirus 2 = test: Antiviral activity against Herpes simplex virus 2 G infected in HEL cells assessed as inhibition of virus-induced cytopathic effect; type: functional, cell-based; settings: Human alphaherpesvirus 2, strain G; in short: as §1
Influenza A virus H3N2 = test: Antiviral activity against Influenza A virus H3N2 infected in HEL cells assessed as inhibition of virus-induced cytopathic effect; type: functional, cell-based
Human alphaherpesvirus 3 [6] = test: Antiviral activity against wild type thymidine kinase-deficient Varicella-Zoster virus 07-1 infected in HEL cells assessed as inhibition of virus-induced plaque formation; type: functional, cell-based; settings: Human alphaherpesvirus 3, 07-1, HEL
In short: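 HEL fibroblast monolayers were infected with 20 PFU of VZV and kept with varying compound concentrations. Plaques were counted once formation was complete in untreated infected controls.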

Punta Toro virus = test: Antiviral activity against Punta Toro virus infected in African green monkey Vero cells assessed as inhibition of virus-induced cytopathic effect; type: functional; in short: as §1
Influenza B virus = test: Antiviral activity against influenza B virus infected in HEL cells assessed as inhibition of virus-induced cytopathic effect; type: functional, cell-based
Human betaherpesvirus 5 [7] = test: Antiviral activity against Human cytomegalovirus AD169 infected in HEL cells assessed as inhibition of virus-induced cytopathic effect; type: functional, cell-based; settings: Human betaherpesvirus 5, AD169, HEL; in short: as §1
Feline coronavirus = test: Antiviral activity against Feline coronavirus infected in CRFK cells assessed as inhibition of virus-induced cytopathic effect; type: functional, cell-based
Influenza A virus = test: Antiviral activity against Influenza A virus (H1N1) infected in HEL cells assessed as inhibition of virus-induced cytopathic effect; type: functional, cell-based
Coxsackievirus B4 = test: Antiviral activity against Coxsackie virus B4 infected in human HeLA cells assessed as inhibition of virus-induced cytopathic effect; type: functional, cell-based; in short: as §1
Human alphaherpesvirus 1 [8] = test: Antiviral activity against thymidine kinase-deficient ACV-resistant Herpes simplex virus 1 KOS infected in HEL cells assessed as inhibition of virus-induced cytopathic effect; type: functional, cell-based; settings: Human alphaherpesvirus 1, KOS
Vaccinia virus = test: Antiviral activity against Vaccinia virus Lederle infected in HEL cells assessed as inhibition of virus-induced cytopathic effect; type: functional, cell-based; settings: Orthopoxvirus vaccinia
Human betaherpesvirus 5 [9] = test: Antiviral activity against Human cytomegalovirus Davis infected in HEL cells assessed as inhibition of virus-induced cytopathic effect; type: functional, cell-based; settings: Human betaherpesvirus 5, Davis; in short: as §1
Sindbis virus = test: Antiviral activity against Sindbis virus infected in African green monkey Vero cells assessed as inhibition of virus-induced cytopathic effect; type: functional; in short: as §1
Human respirovirus 3 = test: Antiviral activity against Parainfluenza virus 3 infected in African green monkey Vero cells assessed as inhibition of virus-induced cytopathic effect; type: functional; in short: as §1
HEL = test: Cytotoxicity against HEL cells assessed as reduction in cell growth after 3 days by coulter counter method; type: cell-based; settings: human, hel, 72 h
In short: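 HEL cells were seeded at 5 × 10³ cells/well and grown for 24 h, then given medium containing graded compound concentrations. After 3 days at 37 °C, cells were counted by Coulter counter.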

[10] = Selectivity index, ratio of CC50 for HEL cells to EC50 for thymidine kinase-deficient ACV-resistant Herpes simplex virus 1 KOS infected in HEL cells; type: toxicity, cell-based; settings: human, read-out: Ratio CC50/EC50
In short: (§2)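 EC50 is the concentration halving cytopathicity in HEL cells infected with 100 CCID50 HSV. […] Cells were counted by Coulter counter, and CC50 was read from plots of cell number (% of untreated) versus concentration. SI = CC50/EC50.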

[11] = Selectivity index, ratio of CC50 for HEL cells to EC50 for Herpes simplex virus 2 G infected in HEL cells; type: toxicity, cell-based; settings: human, read-out: Ratio CC50/EC50; in short: as §2
[12] = Selectivity index, ratio of CC50 for HEL cells to EC50 for wild type thymidine kinase expressing Varicella-Zoster virus Oka infected in HEL cells; type: toxicity, cell-based; settings: human, read-out: Ratio CC50/EC50
[13] = Selectivity index, ratio of CC50 for HEL cells to EC50 for wild type thymidine kinase-deficient Varicella-Zoster virus 07-1 infected in HEL cells; type: toxicity, cell-based; settings: human, read-out: Ratio CC50/EC50
[14] = Selectivity index, ratio of CC50 for HEL cells to EC50 for wild type Herpes simplex virus 1 KOS infected in HEL cells; type: toxicity, cell-based; settings: human, read-out: Ratio CC50/EC50; in short: as §2

SMILES	Activity [1]	EC50 (Human alphaherpesvirus 1 [2])	Activity [3]	EC50 (Human alphaherpesvirus 3 [4])	Activity [5]	EC50 (Human alphaherpesvirus 2)	Activity (Influenza A virus H3N2)	EC50 (Human alphaherpesvirus 3 [6])	Activity (Punta Toro virus)	Activity (Influenza B virus)	EC50 (Human betaherpesvirus 5 [7])	Activity (Feline coronavirus)	Activity (Influenza A virus)	Activity (Coxsackievirus B4)	EC50 (Human alphaherpesvirus 1 [8])	EC50 (Vaccinia virus)	EC50 (Human betaherpesvirus 5 [9])	Activity (Sindbis virus)	Activity (Human respirovirus 3)	CC50 (HEL)	other results
CC(C)OC(=O)OCOP(=O)(O)COCCn1cnc(N)nc1=O	inactive	> 100 µM	inactive	48.9 µM	inactive	> 100 µM	inactive	48.9 µM	inactive	inactive	> 100 µM	inactive	inactive	inactive	> 100 µM	> 100 µM	> 100 µM	inactive	inactive	–	–
Nc1ccn(C[C@@H](CO)OCP(=O)(O)O)c(=O)n1 [CIDOFOVIR]	–	2.93 µM	–	–	–	1.39 µM	–	–	–	–	0.87 µM	–	–	–	2.66 µM	22.2 µM	0.76 µM	–	–	216 µM	–
Nc1cc(OCCOCP(=O)(O)O)nc(N)n1	inactive	45 µM	inactive	2.07 µM	inactive	20 µM	inactive	4.72 µM	inactive	inactive	> 100 µM	inactive	inactive	inactive	54 µM	> 100 µM	> 100 µM	inactive	inactive	90.3 µM	selectivity ratio [10]: 1.72 to 4.5; selectivity ratio [11]: 1.72 to 4.5; selectivity ratio [12]: 19 to 44; selectivity ratio [13]: 19 to 44; selectivity ratio [14]: 1.72 to 4.5
CC(C)OC(=O)OCOP(=O)(COCCn1cnc(N)nc1=O)OCOC(=O)OC(C)C	inactive	22 µM	inactive	15.3 µM	inactive	22 µM	inactive	23.2 µM	inactive	inactive	26.2 µM	inactive	inactive	inactive	22 µM	> 100 µM	20 µM	inactive	inactive	–	–
CCCCCCCCCCCCCCCCCCOCCOP(=O)(COCCn1cnc(N)nc1=O)OCCOCCCCCCCCCCCCCCCCCC	inactive	> 100 µM	inactive	> 4 µM	inactive	> 100 µM	inactive	> 0.8 µM	inactive	inactive	> 20 µM	inactive	inactive	inactive	> 100 µM	> 100 µM	> 20 µM	inactive	inactive	–	–
O=c1[nH]c(=O)n([C@H]2C[C@H](O)[C@@H](CO)O2)cc1/C=C/Br [BRIVUDINE]	–	–	–	0.024 µM	–	141 µM	–	58.8 µM	–	–	–	–	–	–	–	19.1 µM	–	–	–	242 µM	–
CCCCCCCCCCCCCCCCCCOCCNc1ncn(CCOCP(=O)(OCCOCCCCCCCCCCCCCCCCCC)OCCOCCCCCCCCCCCCCCCCCC)c(=O)n1	inactive	> 100 µM	inactive	44.7 µM	inactive	> 100 µM	inactive	100 µM	inactive	inactive	> 100 µM	inactive	inactive	inactive	> 100 µM	> 100 µM	> 100 µM	inactive	inactive	–	–
CC(C)(C)C(=O)OCOP(=O)(COCCOc1cc(N)nc(N)n1)OCOC(=O)C(C)(C)C	inactive	10 µM	inactive	0.67 µM	inactive	9.5 µM	inactive	1.26 µM	inactive	inactive	47.4 µM	inactive	inactive	inactive	14.5 µM	–	36.5 µM	inactive	inactive	16.6 µM	–
CC(C)(C)C(=O)OCOP(=O)(O)COCCn1cnc(N)nc1=O	inactive	142 µM	inactive	40.7 µM	inactive	142 µM	inactive	128 µM	inactive	inactive	123 µM	inactive	inactive	inactive	131 µM	> 275 µM	116 µM	inactive	inactive	> 275 µM	–
COP(=O)(O)COCCn1cnc(N)nc1=O	inactive	> 100 µM	inactive	> 100 µM	inactive	> 100 µM	inactive	> 100 µM	inactive	inactive	> 100 µM	inactive	inactive	inactive	> 100 µM	> 100 µM	> 100 µM	inactive	inactive	> 100 µM	–
Nc1nc(O)c2ncn(COC(CO)CO)c2n1 [GANCICLOVIR]	–	–	–	–	–	–	–	–	–	–	–	–	–	–	–	> 100 µM	–	–	–	≥ 308 µM	–
CCOC(=O)[C@H](Cc1ccccc1)NP(=O)(O)COCCn1cnc(N)nc1=O	inactive	> 100 µM	inactive	> 100 µM	inactive	> 100 µM	inactive	> 100 µM	inactive	inactive	> 100 µM	inactive	inactive	inactive	> 100 µM	> 100 µM	> 100 µM	inactive	inactive	> 100 µM	–
CC(C)(C)C(=O)OCOP(=O)(O)COCCOc1cc(N)nc(N)n1	inactive	39.5 µM	inactive	2.54 µM	inactive	29 µM	inactive	5.91 µM	inactive	inactive	> 100 µM	inactive	inactive	inactive	54 µM	> 100 µM	> 100 µM	inactive	inactive	≥ 100 µM	–
Nc1nc2c(ncn2COCCO)c(=O)[nH]1 [ACYCLOVIR]	–	–	–	–	–	0.18 µM	–	–	–	–	–	–	–	–	–	> 250 µM	–	–	–	> 440 µM	–
